Entries after “also recorded” stand apart in the source; their conditions may differ.
Assays:
Type in all cases: cell-based, human
[1] = test system: reactive oxygen species (ROS) in C4–2 cells; test: ROS accumulation by DCFDA staining; details: 10 μM, 48 h
Method in brief: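 C4–2 cells were left untreated or exposed for 48 h to test compound at 10 μM or H2O2 at 10 μM as positive control. Intracellular ROS was stained with DCFDA and quantified.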

C4–2 cells [2] = test: Acridine orange/ethidium bromide; details: 48 h incubation
Method in brief: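 C4–2 cells were double-stained with acridine orange, which marks live and dead cells, and ethidium bromide, which marks dead cells only. Cell morphology was then examined to tell apoptosis from necrosis.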

[3] = test system: PARP1 cleavage in C4–2 cells; test: PARP1 cleavage assay; details: C4–2 cells treated with compound
C4–2 cells [4] = test: DNA ladder; details: 10 μM, 48 h
C4–2 cells [5] = test: Wound healing; details: 12 h, 24 h and 48 h
Method in brief: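 A scratch was made in a C4–2 monolayer. The wounded cells were incubated for a further 12, 24 and 48 h. Images were taken at the start and at each interval to assess migration.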

H2O2
ROS level (DCFDA staining) [1]: high DCFDA staining

COc1ccc2c(C3CC(c4ccncc4)=NO3)c[nH]c2c1 (stereo not drawn) [6c]
AO/EB staining: mode of cell death (C4–2 cells [2]): triggered apoptosis
PARP1 cleavage (cleaved PARP level) [3]: induced apoptosis
DNA ladder formation (C4–2 cells [4]): triggered the formation of DNA ladder
inhibition of cell migration (C4–2 cells [5]): potently inhibit C4–2 cell migration; also recorded: strong anti-cell motility property

Cc1c(C2CC(c3ccncc3)=NO2)c2ccccc2n1Cc1ccc(Cl)cc1 (stereo not drawn) [6i]
AO/EB staining: mode of cell death (C4–2 cells [2]): triggered apoptosis
PARP1 cleavage (cleaved PARP level) [3]: induced apoptosis
DNA ladder formation (C4–2 cells [4]): triggered the formation of DNA ladder
inhibition of cell migration (C4–2 cells [5]): potently inhibit C4–2 cell migration; also recorded: strong anti-cell motility property

Source: article PMC8653574 (Bioorganic & medicinal chemistry letters, 2018)
